“Also recorded” adds a separate entry of the source.
What was measured:
[1] = tested on: New Zealand White rabbits; experiment: Ear bleeding time in the arterial FeCl2-injury rabbit model; format: in vivo
[2] = tested on: New Zealand White rabbits; experiment: Arterial thrombosis; format: in vivo; settings: rabbit carotid artery FeCl2
[3] = tested on: New Zealand White rabbits; experiment: Ear bleeding time in the AV shunt model, prevention protocol; format: in vivo; settings: rabbit AV shunt, any dose (0.3, 1, 3 mg/kg iv) or time point
[4] = target: T1, FXIa (Oryctolagus cuniculus, UniProt G1SSQ6); experiment: Ex vivo FXIa activity in the AV shunt model; settings: rabbit AV shunt; preventative and interventional iv treatment
T1 sequence (G1SSQ6 19-624): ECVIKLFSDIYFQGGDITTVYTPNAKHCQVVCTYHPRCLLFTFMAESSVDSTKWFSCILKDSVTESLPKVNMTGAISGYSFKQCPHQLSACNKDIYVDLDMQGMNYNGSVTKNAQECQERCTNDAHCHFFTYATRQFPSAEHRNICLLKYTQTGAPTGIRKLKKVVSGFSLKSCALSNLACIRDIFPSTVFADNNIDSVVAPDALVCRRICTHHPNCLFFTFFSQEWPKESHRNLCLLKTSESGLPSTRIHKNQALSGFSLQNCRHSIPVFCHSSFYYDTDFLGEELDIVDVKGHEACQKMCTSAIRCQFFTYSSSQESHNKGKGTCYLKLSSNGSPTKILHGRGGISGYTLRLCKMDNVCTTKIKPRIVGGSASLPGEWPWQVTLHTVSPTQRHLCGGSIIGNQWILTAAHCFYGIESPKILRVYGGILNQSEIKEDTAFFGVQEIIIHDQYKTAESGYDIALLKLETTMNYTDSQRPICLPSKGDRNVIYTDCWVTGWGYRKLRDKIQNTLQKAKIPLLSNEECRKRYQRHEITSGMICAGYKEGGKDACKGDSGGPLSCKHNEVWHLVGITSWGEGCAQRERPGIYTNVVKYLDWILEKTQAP

[5] = tested on: New Zealand White rabbits; experiment: Arterio-venous shunt model in rabbits, prevention protocol; format: in vivo; settings: rabbit AV shunt; for Thrombus weight: mean (± SEM), control 14.8 (± 2) mg
Procedure, shortened: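 Male New Zealand White rabbits (2.7–3.0 kg) were anaesthetised with ketamine/xylazine (i.m. bolus, then ear‑vein infusion). A shunt joined the right carotid artery to the left jugular vein through a 4 cm polyethylene tube holding a 6 cm nylon‑wire loop. An i.v. bolus (0.3, 1 or 3 mg/kg) was given 10 min before opening. After 15 min the wire and thrombus were removed and weighed.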

[6] = tested on: APTT in rabbit plasma; experiment: APTT clotting time in rabbit plasma; format: biochemical; settings: mean, n = 2–9
Procedure, shortened: (§1)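 Plasma came from untreated donor animals, collected into citrate, centrifuged at 2500 ×g for 20 min at 4°C, and stored at −20°C. Plasma was incubated with test compound (0–37.5 µM) for 3 min at 37°C, then with kaolin/cephalin APTT reagent for 3 min. Clotting was started with 0.025 M CaCl₂ and timed on an automated coagulometer. EC₁₅₀ is the concentration giving a 1.5‑fold APTT increase.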

[7] = target: T1, FXIa; experiment: Ex vivo FXIa inhibition in the arterial FeCl2-injury rabbit model; settings: mean (± SD) vs control group
Procedure, shortened: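 Anaesthetised male New Zealand White rabbits received oral test compound in the arterial FeCl₂‑injury model. Citrated blood was drawn at the start of the thrombosis experiment, centrifuged at 2500 ×g for 10 min at 4°C, and stored at −20°C. FXIa activity was measured by kaolin/cephalin activation (3 min, 37°C), then 400 µM AMC substrate plus 5.6 µM kallikrein inhibitor. The fluorescence slope over the first 5 min was compared with controls.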

[8] = tested on: APTT in pig plasma; experiment: APTT clotting time in pig plasma; format: biochemical; settings: mean, n = 2–9
Procedure, shortened: as §1

[9] = tested on: New Zealand White rabbits; experiment: Rabbit liver-injury bleeding model; format: in vivo
Procedure, shortened: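 Male New Zealand White rabbits (2.5–3.3 kg) were anaesthetised with ketamine/xylazine and kept at 37°C. A 1 × 1 cm triangular wedge was cut from the liver edge. Pre‑weighed swabs were applied at 30‑s intervals for up to 30 min to give bleeding time and blood loss.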

[10] = tested on: New Zealand White rabbits; experiment: Venous thrombosis; format: in vivo; settings: rabbit jugular vein FeCl2
Procedure, shortened: (§2)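 Male New Zealand White rabbits (2.7–3.0 kg) were anaesthetised with ketamine/xylazine, with the femoral artery and vein cannulated. Thirty min after i.v. dosing, the jugular vein was exposed to FeCl₂ (13% in 100 µl water) on filter paper for 5 min. After a further 30 min the injured vein was excised and the thrombus weighed. Ear bleeding time was recorded as the time bleeding stopped.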

[11] = tested on: PT in human plasma; experiment: Prothrombin time in human plasma; format: biochemical; settings: 0–37.5 µM
Procedure, shortened: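 Human citrated plasma (pooled volunteer plasma or purchased) was incubated with test compound (0–37.5 µM) for 3 min at 37°C. It was then mixed with thromboplastin, and clotting time was measured at 37°C on an automated coagulometer.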

[12] = tested on: APTT in mouse plasma; experiment: APTT clotting time in mouse plasma; format: biochemical; settings: mean, n = 2–9
Procedure, shortened: as §1

[13] = tested on: New Zealand White rabbits; experiment: Arterio-venous shunt model in rabbits, intervention protocol; format: in vivo; settings: rabbit AV shunt
Procedure, shortened: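 Anaesthetised male New Zealand White rabbits (2.7–3.0 kg, ketamine/xylazine) carried a carotid‑artery to jugular‑vein shunt: a 4 cm polyethylene tube with a 6 cm nylon‑wire loop. Test compound was given as an i.v. bolus (1 or 5 mg/kg) via the femoral vein 10 min after the shunt was opened. The shunt ran 30 min, then the wire and attached thrombus were weighed.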

[14] = tested on: New Zealand White rabbits; experiment: Ear bleeding time in the venous FeCl2-injury rabbit model; format: in vivo; settings: asundexian 0.6, 2, or 6 mg/kg iv, any dose group
Procedure, shortened: as §2

[15] = tested on: APTT in plasma of monkeys; experiment: APTT clotting time in monkey plasma; format: biochemical
[16] = tested on: New Zealand White rabbits; experiment: Gum bleeding time in rabbits; format: in vivo; settings: rabbit; intravenous asundexian
Procedure, shortened: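 Male New Zealand White rabbits (2.7–3.0 kg) were under ketamine/xylazine anaesthesia during the arterial FeCl₂‑injury thrombosis experiment. Test compound was given i.v., alone or with aspirin plus ticagrelor. Ear bleeding time and, by an equivalent technique, gum‑mucosa bleeding time were recorded as the time at which bleeding stopped.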

[17] = tested on: APTT in rabbit plasma; experiment: Ex vivo APTT in the rabbit liver-injury model
[18] = tested on: APTT in rat plasma; experiment: APTT clotting time in rat plasma; format: biochemical; settings: mean, n = 2–9
Procedure, shortened: as §1

[19] = tested on: PT in rabbit plasma; experiment: Ex vivo PT in the rabbit liver-injury model
[20] = tested on: APTT in dog plasma; experiment: APTT clotting time in dog plasma; format: biochemical; settings: mean, n = 2–9
Procedure, shortened: as §1

[21] = tested on: APTT in guinea pig plasma; experiment: APTT clotting time in guinea pig plasma; format: biochemical; settings: mean, n = 2–9
Procedure, shortened: as §1

[22] = cited from earlier work
[23] = apixaban 1 mg/kg iv + aspirin + ticagrelor
[24] = apixaban 3 mg/kg iv + aspirin + ticagrelor
[25] = dabigatran high dose (1 mg/kg iv)
[26] = dabigatran low dose (0.3 mg/kg iv)

For `COc1ccc(-n2nc(C(N)=O)c3c2C(=O)N(c2ccc(N4CCCCC4=O)cc2)CC3)cc1` [apixaban, 1‐(4‐methoxyphenyl)‐7‐oxo‐6‐(4‐(2‐oxopiperidin‐1‐yl)phenyl)‐4,5,6,7‐tetrahydro‐1H ‐pyrazolo[3,4‐c]pyridine‐3‐carboxamide, reference compound], the “Increase of ear bleeding time vs aspirin and ticagrelor alone” value [1, 23] was 2.8 fold, the “Increase of ear bleeding time vs aspirin and ticagrelor alone” value [1, 24] was 6.6 fold and the “Additional reduction in thrombus weight on top of aspirin and ticagrelor” value (“Additional reduction in thrombus weight” below) [2, 23] was 46%. For the same molecule, the “Additional reduction in thrombus weight” value [2, 24] was 83%.

With `CC[C@@H](C(=O)Nc1ccc(C(N)=O)c(F)c1)n1cc(OC)c(-c2cc(Cl)ccc2-n2cc(C(F)(F)F)nn2)cc1=O` [asundexian] the “Bleeding times following ear incision” value [3] was “not prolonged”, the “Ex vivo FXIa activity” value [4] was “reduced FXIa activity” and the “Thrombus weight reduction vs control” value ([5]; 0.3 mg/kg iv) was 14%. For the same molecule, the “Thrombus weight reduction vs control” value ([5]; 1 mg/kg iv, P < .01) was 59%, the Thrombus weight ([5]; 1 mg/kg iv) was 6.1 (± 0.9) mg and the “Thrombus weight reduction vs control” value ([5]; 3 mg/kg iv, P < .001) was 71%. The Thrombus weight ([5]; 3 mg/kg iv) was 4.3 (± 0.5) mg, the “APTT prolongation, EC150” value [6] was 1.50 µM and the “Reduction of FXIa activity ex vivo” value ([7]; oral 10 mg/kg) was 17% (± 22%). The “Reduction of FXIa activity ex vivo” value ([7]; oral 30 mg/kg) was 44% (± 29%), the “APTT prolongation, EC150” value [8] was 0.51 µM and the “Bleeding time vs controls” value ([9]; asundexian 6 and 12 mg/kg iv) was “neither 6 nor 12 mg/kg asundexian led to any significant effect; also recorded: no significant effect”. The “Blood loss vs controls” value ([9]; asundexian 6 and 12 mg/kg iv) was “neither 6 nor 12 mg/kg asundexian led to any significant effect; also recorded: no significant effect”, the “Ear bleeding time vs aspirin and ticagrelor alone” value ([1]; asundexian iv + aspirin + ticagrelor) was “did not further increase” and the “Ear bleeding time vs control” value ([1]; oral asundexian 10 mg/kg and 30 mg/kg) was “no prolongation”. The “Ear bleeding time vs control” value ([1]; prophylactic intravenous asundexian 0.6-20 mg/kg) was “no increase”, the “Thrombus weight reduction vs control” value ([10]; asundexian 0.6 mg/kg iv) was 25% and the “Thrombus weight reduction vs control” value ([10]; asundexian 2 mg/kg iv) was 74%. The “Thrombus weight reduction vs control” value ([10]; asundexian 6 mg/kg iv) was 90%, the “Effect on PT” value [11] was “little to no effect” and the “APTT prolongation, EC150” value [12] was >12.5 µM. The “Thrombus weight reduction vs control” value ([13]; 1 mg/kg iv, P < .05) was 33%, the “Thrombus weight reduction vs control” value ([13]; 5 mg/kg iv, P < .001) was 62% and the Thrombus weight ([13]; 5 mg/kg iv, mean (± SEM), control 36.7 (± 3.2) mg) was 14.0 (± 3.5) mg. For the same molecule, the Ear bleeding time [14] was “No ear bleeding time prolongation”, the “Effect on APTT” value [15] was “prolonged” and the Gum bleeding time [16] was “no increase”. For the same molecule, the APTT increase ([17]; asundexian high dose (12 mg/kg iv)) was 2.3 fold, the APTT increase ([17]; asundexian low dose (6 mg/kg iv)) was 1.7 fold and the “APTT prolongation, EC150” value [18] was >12.5 µM. For the same molecule, the “Effect on PT” value ([19]; asundexian 6 and 12 mg/kg iv) was “no effect”, the “Thrombus weight reduction vs control” value ([2]; asundexian 0.6 mg/kg iv bolus) was 25% and the “Additional reduction in thrombus weight” value ([2]; asundexian 2 mg/kg iv + aspirin + ticagrelor) was 32%. The “Additional reduction in thrombus weight” value ([2]; asundexian 6 mg/kg iv + aspirin + ticagrelor) was 70%, the “Additional reduction in thrombus weight” value ([2]; asundexian 12 mg/kg iv + aspirin + ticagrelor) was 98% and the “Thrombus weight reduction vs control” value ([2]; asundexian 20 mg/kg iv bolus) was 88%. The “Thrombus weight reduction vs control” value ([2]; oral 10 mg/kg, 2 h before, P < .05) was 30%, the “Thrombus weight reduction vs control” value ([2]; oral 30 mg/kg, 2 h before, P < .001) was 91% and the “APTT prolongation, EC150” value [20] was 1.59 µM. For the same molecule, the “APTT prolongation, EC150” value [21] was 2.13 µM.

With `[H]/N=C(/N)c1ccc(NCc2nc3cc(C(=O)N(CCC(=O)O)c4ccccn4)ccc3n2C)cc1` [dabigatran, reference compound] the “Increase of bleeding time vs controls” value ([9]; dabigatran 0.3 mg/kg iv, control mean 5.7 min (340 s)) was “approximately 5 fold”, the Bleeding time ([9]; dabigatran 1 mg/kg iv, maximum observation period 30 min) was > 30 min and the APTT increase [17, 25] was 2.2 fold. It also gave an APTT increase [17, 26] of 1.4 fold, a PT increase [19, 25] of 1.7 fold and a PT increase [19, 26] of 1.1 fold.

For `O=C(NC[C@H]1CN(c2ccc(N3CCOCC3=O)cc2)C(=O)O1)c1ccc(Cl)s1` [rivaroxaban, reference compound], the “Ear bleeding time vs control” value ([1]; rivaroxaban iv bolus + infusion, significant for the higher dose) was “prolonged”, the “Thrombus weight reduction (mean)” value ([2]; rivaroxaban iv 0.08 mg/kg +0.09 mg/kg/hour) was 51% and the “Thrombus weight reduction (mean)” value ([2]; rivaroxaban iv 0.24 mg/kg +0.27 mg/kg/hour) was 77%.

For “Osocimab: fully human IgG1 antibody targeting coagulation factor XIa”, the mean elimination half-life [22] is listed as 30 to 44 days.

B1: abelacimab: FXI antibody, dual inhibitor of factor XI and factor XIa (antibody, chains of the INN, looked up, V domains shown)
VH: QVQLLESGGGLVQPGGSLRLSCAASGFTFSTAAMSWVRQAPGKGLEWVSGISGSGSSTYYADSVKGRFTISRDNSKNTLYLQMNSLRAEDTAVYYCARELSYLYSGYYFDYWGQGTLVTVSS
VL: QSVLTQPPSASGTPGQRVTISCSGSSSNIGSNDVSWYQQLPGTAPKLLIYKNYNRPSGVPDRFSGSKSGTSASLAISGLQSEDEADYYCSAWDQRQFDVVFGGGTKLTVL
In the case of B1, the elimination half-life [22] is listed as 25 to 30 days.
